Measurements taken from ChEMBL document CHEMBL1131034, “Synthesis and pharmacological characterization of novel 6-fluorochroman derivatives as potential 5-HT1A receptor antagonists” (J Med Chem, 1998).

Key:
[1] = target: T1, 5-hydroxytryptamine receptor 1A (Homo sapiens) (UniProt P08908); experiment: Antagonist activity against CHO cells expressing the human 5-hydroxytryptamine 1A receptor in a forskolin stimulated adenylate cyclase (FSC) assay.; assay type: functional, cell-based
T1 sequence (whole entry): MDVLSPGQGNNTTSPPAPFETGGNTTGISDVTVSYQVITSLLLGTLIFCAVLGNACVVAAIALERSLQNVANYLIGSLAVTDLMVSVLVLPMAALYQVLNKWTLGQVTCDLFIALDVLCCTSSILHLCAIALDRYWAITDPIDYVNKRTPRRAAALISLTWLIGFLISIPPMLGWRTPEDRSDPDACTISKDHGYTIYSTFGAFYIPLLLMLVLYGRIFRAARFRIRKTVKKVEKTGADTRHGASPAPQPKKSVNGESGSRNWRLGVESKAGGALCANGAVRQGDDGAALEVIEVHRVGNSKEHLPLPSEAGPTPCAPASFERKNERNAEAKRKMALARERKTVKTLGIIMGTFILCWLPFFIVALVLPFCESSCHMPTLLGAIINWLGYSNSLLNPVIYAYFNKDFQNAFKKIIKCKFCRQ

[2] = target: T2, 5-hydroxytryptamine receptor 1A (Rattus norvegicus, UniProt P19327); experiment: Binding affinity against 5-hydroxytryptamine 1A receptor on rat hippocampus using [3H]8-OH-DPAT as radioligand.; assay type: tissue-based
T2 sequence (P19327 whole entry): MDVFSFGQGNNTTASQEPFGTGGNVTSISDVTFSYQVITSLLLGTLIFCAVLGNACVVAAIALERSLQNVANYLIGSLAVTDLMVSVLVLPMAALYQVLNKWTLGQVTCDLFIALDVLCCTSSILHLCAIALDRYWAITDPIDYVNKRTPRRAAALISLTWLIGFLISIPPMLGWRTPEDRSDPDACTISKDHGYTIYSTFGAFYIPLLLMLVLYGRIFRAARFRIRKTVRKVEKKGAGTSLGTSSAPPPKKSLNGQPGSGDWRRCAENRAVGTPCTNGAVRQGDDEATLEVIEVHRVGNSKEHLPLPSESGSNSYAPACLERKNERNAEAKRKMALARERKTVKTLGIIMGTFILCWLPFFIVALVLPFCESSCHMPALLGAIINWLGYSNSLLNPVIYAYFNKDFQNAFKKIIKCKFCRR

[3] = target: T3, Adrenergic receptor alpha-1 (Rattus norvegicus, UniProt P15823+P23944+P43140); experiment: Binding affinity against alpha-1 adrenergic receptor on rat cortex using [3H]-prazosin as radioligand.; assay type: tissue-based, Brain
T3 sequence (P15823 whole entry): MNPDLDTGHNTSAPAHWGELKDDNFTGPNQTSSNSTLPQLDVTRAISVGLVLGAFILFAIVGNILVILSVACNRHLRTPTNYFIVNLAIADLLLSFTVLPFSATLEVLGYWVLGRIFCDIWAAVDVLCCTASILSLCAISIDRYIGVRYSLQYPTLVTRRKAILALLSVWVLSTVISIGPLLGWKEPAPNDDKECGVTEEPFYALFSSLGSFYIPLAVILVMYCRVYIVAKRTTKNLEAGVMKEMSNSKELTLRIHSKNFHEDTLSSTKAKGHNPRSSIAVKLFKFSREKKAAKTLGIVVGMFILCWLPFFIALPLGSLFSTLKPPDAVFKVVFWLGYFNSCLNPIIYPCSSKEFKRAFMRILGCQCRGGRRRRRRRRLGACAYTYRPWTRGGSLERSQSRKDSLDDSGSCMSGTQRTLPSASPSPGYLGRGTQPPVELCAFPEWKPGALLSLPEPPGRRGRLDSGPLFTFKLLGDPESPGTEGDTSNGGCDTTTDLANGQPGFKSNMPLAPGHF
T3 sequence (P23944 whole entry): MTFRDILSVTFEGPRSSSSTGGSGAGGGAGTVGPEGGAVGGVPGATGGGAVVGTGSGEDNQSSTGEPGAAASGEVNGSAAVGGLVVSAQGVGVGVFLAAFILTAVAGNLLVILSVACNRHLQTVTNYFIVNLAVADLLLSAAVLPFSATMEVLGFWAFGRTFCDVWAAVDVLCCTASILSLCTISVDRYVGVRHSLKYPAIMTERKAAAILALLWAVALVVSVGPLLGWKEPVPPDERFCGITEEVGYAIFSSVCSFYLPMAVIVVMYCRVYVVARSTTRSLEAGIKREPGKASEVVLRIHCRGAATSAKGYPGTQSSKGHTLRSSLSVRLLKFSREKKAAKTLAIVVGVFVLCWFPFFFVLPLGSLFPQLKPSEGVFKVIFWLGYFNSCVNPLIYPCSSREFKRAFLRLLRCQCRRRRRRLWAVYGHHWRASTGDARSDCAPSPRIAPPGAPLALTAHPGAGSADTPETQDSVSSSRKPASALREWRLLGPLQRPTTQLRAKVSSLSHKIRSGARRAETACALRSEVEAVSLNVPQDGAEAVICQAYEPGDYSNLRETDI
T3 sequence (P43140 whole entry): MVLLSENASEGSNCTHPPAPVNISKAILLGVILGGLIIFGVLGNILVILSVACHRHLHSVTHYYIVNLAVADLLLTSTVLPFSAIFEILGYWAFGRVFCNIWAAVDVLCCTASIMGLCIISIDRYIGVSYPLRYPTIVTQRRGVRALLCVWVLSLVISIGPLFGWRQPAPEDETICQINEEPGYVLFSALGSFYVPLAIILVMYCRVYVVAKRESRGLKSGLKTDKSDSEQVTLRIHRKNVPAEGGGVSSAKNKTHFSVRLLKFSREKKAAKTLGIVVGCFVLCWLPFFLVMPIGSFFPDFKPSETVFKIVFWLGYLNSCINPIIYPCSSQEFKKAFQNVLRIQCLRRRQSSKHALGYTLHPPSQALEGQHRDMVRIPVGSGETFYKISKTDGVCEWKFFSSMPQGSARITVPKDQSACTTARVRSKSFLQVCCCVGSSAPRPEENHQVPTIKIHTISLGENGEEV

[4] = target: D(2) dopamine receptor (Rattus norvegicus, UniProt P61169); experiment: Binding affinity against dopamine receptor D2 on rat striatum using [3H]spiperone as radioligand.; assay type: tissue-based
[5] = test system: Rattus norvegicus; experiment: In vivo antagonist activity was measured as forepaw treading(FT) in a behavioral response test in reserpinized rats upon subcutaneous administration; assay type: functional
In short: (§1)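 Male Wistar rats given reserpine 18 h before use. Test compound or vehicle given 15 min before 8-OH-DPAT (0.25 mg/kg sc). Starting 3 min after agonist, forepaw treading and flat body posture scored every 3 min for 15 min on a ranked intensity scale. Doses expressed as free base. Mean ± SEM; Mann–Whitney U-test against vehicle control.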

[6] = test system: Rattus norvegicus; experiment: In vivo antagonist activity was measured as flat body posture (FBP) in a behavioral response test in reserpinized rats at 1 mg/kg(sc) dose.; assay type: functional; in short: as §1
[7] = test system: Rattus norvegicus; experiment: In vivo antagonist activity was measured as flat body posture (FBP) in a behavioral response test in reserpinized rats at 3 mg/kg(sc) dose.; assay type: functional; in short: as §1
[8] = test system: Rattus norvegicus; experiment: In vivo antagonist activity was measured as flat body posture (FBP) in a behavioral response test in reserpinized rats upon subcutaneous administration; assay type: functional; in short: as §1
[9] = test system: Rattus norvegicus; experiment: In vivo antagonist activity was measured as forepaw treading(FT) in a behavioral response test in reserpinized rats at 1 mg/kg(sc) dose.; assay type: functional; in short: as §1
[10] = test system: Rattus norvegicus; experiment: In vivo antagonist activity was measured as forepaw treading(FT) in a behavioral response test in reserpinized rats at 3 mg/kg(sc) dose.; assay type: functional; in short: as §1
[11] = target: Serotonin 1a (5-HT1a) receptor/Adrenergic receptor alpha-1 (Rattus norvegicus) (UniProt P15823+P23944+P43140+P19327); experiment: Selectivity for 5-HT1A receptor of rat hippocampus and alpha-1 adrenergic receptor of rat cortex.; assay type: tissue-based
[12] = Binding affinity (Ki) ratio of D2 receptor of rat striatum and 5-HT1A receptor of rat hippocampus.; assay type: tissue-based
[13] = test system: Rattus norvegicus; experiment: in vivo antagonist activity was measured as forepaw treading(FT) in a behavioral response test in reserpinized rats at 3 mg/kg(sc) dose; assay type: functional
In short: (§2)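 Male Wistar rats given reserpine 18 h beforehand. Test compound or vehicle given sc; 15 min later 8-OH-DPAT 0.25 mg/kg sc. Forepaw treading and flat body posture scored on a ranked intensity scale every 3 min for 15 min, starting 3 min after 8-OH-DPAT. Doses as free base; mean ± SEM, Mann–Whitney U-test against vehicle controls.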

[14] = test system: Rattus norvegicus; experiment: in vivo antagonist activity was measured as forepaw treading(FT) in a behavioral response test in reserpinized rats upon subcutaneous administration; assay type: functional; in short: as §2
[15] = test system: Rattus norvegicus; experiment: in vivo antagonist activity was measured as flat body posture (FBP) in a behavioral response test in reserpinized rats at 1 mg/kg(sc) dose; assay type: functional; in short: as §2
[16] = test system: Rattus norvegicus; experiment: in vivo antagonist activity was measured as flat body posture (FBP) in a behavioral response test in reserpinized rats at 3 mg/kg(sc) dose; assay type: functional; in short: as §2
[17] = test system: Rattus norvegicus; experiment: in vivo antagonist activity was measured as flat body posture (FBP) in a behavioral response test in reserpinized rats upon subcutaneous administration; assay type: functional; in short: as §2
[18] = test system: Rattus norvegicus; experiment: in vivo antagonist activity was measured as forepaw treading(FT) in a behavioral response test in reserpinized rats at 1 mg/kg(sc) dose; assay type: functional; in short: as §2

D(2) dopamine receptor, sequence (P61169 whole entry): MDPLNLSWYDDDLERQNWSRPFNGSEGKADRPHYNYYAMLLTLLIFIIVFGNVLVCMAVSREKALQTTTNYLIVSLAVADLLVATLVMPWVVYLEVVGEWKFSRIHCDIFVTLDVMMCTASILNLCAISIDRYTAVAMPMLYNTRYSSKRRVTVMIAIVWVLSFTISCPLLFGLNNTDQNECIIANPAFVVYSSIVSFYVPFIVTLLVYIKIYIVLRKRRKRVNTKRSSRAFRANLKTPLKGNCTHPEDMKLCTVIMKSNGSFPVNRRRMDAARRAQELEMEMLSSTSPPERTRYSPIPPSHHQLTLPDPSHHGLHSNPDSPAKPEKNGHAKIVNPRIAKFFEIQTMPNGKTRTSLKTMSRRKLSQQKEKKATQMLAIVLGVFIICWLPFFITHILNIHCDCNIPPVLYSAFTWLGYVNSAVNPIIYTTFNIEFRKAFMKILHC

Compound	FSC recovery [1] [%]	Ki [2] [nM]	Ki [3] [nM]	Ki [4] [nM]	Behavior score [5]	Behavior score [6]	Behavior score [7]	Behavior score [8]	Behavior score [9]	Behavior score [10]	Selectivity [11]	Ratio [12]	Behavior score [13]	Behavior score [14]	Behavior score [15]	Behavior score [16]	Behavior score [17]	Behavior score [18]
COc1ccc(CCCCNCCOc2cc(F)cc3c2OCC=C3)cc1	109	0.159	8.31	0.288	11.8	3.7	2.8	11.8	1.3	0	52	1.8						
COc1ccc(CCCCNCCOc2cc(F)cc3c2OCCC3O)cc1 (stereo in doubt; 34)		0.716	10.4	0.724	8.6	6.8	4	12.4	3.3	1.8								
O=C1CCOc2c(OCCNCCCCc3ccc4c(c3)OCCO4)cc(F)cc21	65	2.6	303	25.1	7.7		8.5	11		5.8	120	9.7						
COc1ccc(CCCCNCCOc2cc(F)cc3c2OCCC3=O)cc1	59	3.07	203	62.3	10.2	6	2.3	11.3	3.8	1.3	66	20						
O=C1CCOc2c(OCCNCCCCc3ccc4c(c3)OCO4)cc(F)cc21	55	2.67	209	42.1	7.8	5.3	3	9.7	3	1.5	78	16						
O=C1CCOc2c(OCCNCCCCc3ccc4c(c3)CCO4)cc(F)cc21	68	4.19	169	49.6	10.1	6.8	3.8	12.3	4	1.2	40	12						
COc1ccc(CCCCNCCOc2cc(F)cc3c2OCCC3)cc1	121				8.8	3.8	3	11.5	1.8	0.5	12	1.2						
CCCN(CCC)[C@H]1CCc2c(F)ccc(O)c2C1											130		0.5	9.9	3.5	1.8	12.6	1.3
O=C1CCOc2c(OCCNCCCCc3ccc(O)cc3)cc(F)cc21	26	55.8	120	23.3							2.2	0.42						
